KCC2 mod: KCC2 cotransporter modulators, thallium flux, primary screen, cell-based, HEK293 KCC2, FluoZin-2 fluorescence, MLSMR; Solute carrier family 12 member 5 (Homo sapiens), Q9H2X9; KCC2 cells, thallium flux FluoZin-2 fluorescence; B-score of Tl+ flux slope (higher = more flux/activation; lower = inhibition) at 10 µM; hit rate 2.2% among 190,000; AID 1456, 2008;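 active means thallium flux slope and its plate-corrected score both differing from the plate sample mean at a set confidence after two filtering rounds, in either direction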;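 further: slope of fluorescence scaled to starting intensity during 10 to 20 s after thallium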
MrgX1 ag: agonists of human MrgX1 receptor, primary screen, HEK293 cells, Fluo-4 calcium flux; Mas-related G-protein coupled receptor member X1 (Homo sapiens), Q96LB2; Fluo-4 calcium fluorescence, agonist mode; active compounds read high; B-score at 10 µM; hit rate 0.44% among 310,000;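 active means calcium response B-score plate-corrected fluorescence ratio at least 3 library SD, with starting fluorescence B-score inside 5 SD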
Target sequence (Q96LB2 whole entry, looked up): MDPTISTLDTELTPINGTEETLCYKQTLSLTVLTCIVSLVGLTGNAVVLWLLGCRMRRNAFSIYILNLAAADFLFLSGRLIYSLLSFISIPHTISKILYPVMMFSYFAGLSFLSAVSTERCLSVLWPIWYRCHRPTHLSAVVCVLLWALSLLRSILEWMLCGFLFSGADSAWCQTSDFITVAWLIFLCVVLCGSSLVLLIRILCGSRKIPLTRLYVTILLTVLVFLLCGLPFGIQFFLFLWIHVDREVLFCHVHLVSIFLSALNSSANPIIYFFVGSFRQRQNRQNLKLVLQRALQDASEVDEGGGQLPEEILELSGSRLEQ
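Material: HEK293 cells stably expressing human MrgX1 receptor | Quantity: 15,000 cells per well | Times: Cells plated overnight, dye loaded 0.5 h 37 °C, 0.5 h room temperature | Measured by: Kinetic Fluo-4 NW fluorescence of intracellular calcium | Control set: Positive and negative controls per plate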
RGS4 pot: RGS4 potentiators or activators, primary screen, cell-based, HEK293 M3R inducible RGS4, calcium flux; carbachol calcium flux Fluo4; active compounds read low; B-score at 10 µM; hit rate 0.92% among 310,000;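 active means B-score of the integrated calcium signal more than 4 SD below the library mean, with starting fluorescence not abnormally high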;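 further: negative B-score means reduced calcium response which marks RGS4 activation or potentiation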
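Reagent: ECmax carbachol challenge; Test system: M3R-expressing HEK293 line, RGS4 induced by doxycycline; Schedule: overnight RGS4 induction, 30 min dye load 37 °C, 20 min compound RT; Detection: calcium dye Fluo4 fluorescence; Read-out: Agonist-evoked peak-minus-minimum fluorescence over baseline, integrated ratio, B score.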
MrgX1 PAM: positive allosteric modulators of MrgX1, primary screen, HEK293 cells, Fluo-4 calcium flux; B-score at 10 µM; AID 588675, 2011; Mas-related G-protein coupled receptor member X1 (Homo sapiens), Q96LB2; FDSS; active compounds read high; hit rate 0.63% among 310,000;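 active means plate-corrected calcium response at least 3 library SD above typical, normal starting fluorescence, not activating the receptor alone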;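 further: compound read alongside a low EC10 to EC30 dose of BAM8-22 agonist; peak minus trough fluorescence over baseline measured at the second addition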
MrgX1 antag: antagonists of human MrgX1 receptor, primary screen, HEK293 cells, Fluo-4 calcium flux; Mas-related G-protein coupled receptor member X1 (Homo sapiens), Q96LB2; BAM8-22 antagonism; active compounds read low; B-score at 10 µM; hit rate 1.3% among 310,000; AID 588676, 2011;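 active means calcium-response B-score plate-corrected more than 3 library SD below zero, starting fluorescence within 5 deviations, no agonist response on first addition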;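 further: peak minus trough fluorescence over baseline after final BAM8-22 challenge near maximal dose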
RGS4 block: RGS4 inhibitors, primary screen, cell-based, HEK293 M3R inducible RGS4, calcium flux | Regulator of G-protein signaling 4 (Homo sapiens), P49798 | Fluo-4 calcium flux; active compounds read high; triggered by carbachol at its EC20 | B-score at 10 µM | hit rate 0.45% among 310,000;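 active means B-score, a plate-corrected calcium signal, over three deviations above library mean, with baseline fluorescence within five deviations of library mean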;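 further: RGS4 expression induced by doxycycline in cells with stable M3 receptor; B-score is computed from the integrated fluorescence ratio over baseline after carbachol; higher B-score means a larger calcium signal and so more RGS4 inhibition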
Target sequence (P49798 whole entry, looked up): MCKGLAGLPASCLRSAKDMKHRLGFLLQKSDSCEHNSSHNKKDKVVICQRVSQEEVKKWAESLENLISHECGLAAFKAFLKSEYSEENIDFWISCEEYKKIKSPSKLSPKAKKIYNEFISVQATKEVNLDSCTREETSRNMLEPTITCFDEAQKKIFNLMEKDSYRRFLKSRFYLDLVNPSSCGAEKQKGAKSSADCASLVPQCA
RGS4 act valid: reduced carbachol calcium response, RGS4-induced M3R cells, confirmation, RGS4 activator project, cell-based, HEK293 M3R/RGS4 inducible, calcium flux, duplicate; hit rate 89% among 1,100; carbachol calcium flux Fluo4; shares compounds with RGS4 pot; AID 602282, 2012; inhibition, % at 10 µM;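 active means inhibition above 3 SD of the buffer control wells, cut at about 41% in these data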;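 further: signal is the integrated peak-minus-minimum Fluo4 fluorescence over baseline ratio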
M3R Ca counter: RGS4 activator counter-screen hit in non-induced cells. shares compounds with RGS4 pot. HEK293 M3R non-induced RGS4, Fluo4 calcium flux; after carbachol challenge at its EC90. inhibition, % at 10 µM. hit rate 82% among 1,100. AID 602283;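 active means inhibition exceeding 3 SD of buffer-only control wells, cut at about 26% in these data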;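 further: percent drop in integrated peak-minus-baseline over baseline Fluo4 ratio after carbachol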
Starred values were filed as active, the others as inactive; i = inactive; · = no result shown. Most compounds without a hit are left out; they make up all but 4.7% or so of the library.

SMILES | KCC2 mod | MrgX1 ag | RGS4 pot | MrgX1 PAM | MrgX1 antag | RGS4 block | RGS4 act valid | M3R Ca counter
CC1C/C(=N\NC(=S)NCc2ccccc2)CC(C)(C)C1 (configuration not stated) | 1.2 | i | i | i | i | i | · | ·
Cc1ccc(C(=O)Nc2ccc(CN3CCCCC3)cc2)c(C)c1 | -0.23 | i | -8.5* | i | i | i | 55* | 84*
COC(=O)c1sccc1S(=O)(=O)N1CCCC(N(C)CCc2ccccn2)C1 (configuration not stated) | · | i | i | i | i | i | · | ·
Cc1cc(C(=O)OCc2nnc(-c3ccccc3)o2)c(C)n1-c1ccccc1 | 0.35 | i | -8.9* | i | i | i | 94* | 85*
Cc1ccc(C)c(NC(=O)CN(C)C(=O)CN2C(=O)C3CCCCC3C2=O)c1 (configuration not stated) | · | i | i | i | i | i | · | ·
COC(=O)c1cccc(Nc2nc(-c3cccnc3)nc3ccccc23)c1 | -0.87 | i | -8.4* | i | i | i | 42* | 0
COc1cc(-c2cc(-c3ccc(N)cc3)[nH]c(=O)c2C#N)cc(OC)c1OC | · | i | -8* | i | i | i | 0 | 0
N#Cc1nc(-c2ccc(OCc3ccccc3)cc2)oc1NCCN1CCOCC1 | 1.3 | i | i | i | i | i | · | ·
CCC1CCCCN1CCCNC(=O)c1ccc(CS(=O)(=O)c2ccccc2C)o1 (configuration not stated) | · | i | i | i | i | i | · | ·
O=C(O)c1ccccc1NC(=O)c1cc(-c2ccccc2)nc2ccccc12 | · | i | i | i | i | i | · | ·
O=C(NCC1CCCN1S(=O)(=O)c1cccs1)c1ccccc1F (configuration not stated) | · | i | i | i | i | i | · | ·
Cc1cc(=O)n2c3ccccc3n(CC(O)CN3CCN(Cc4ccccc4)CC3)c2c1C#N (configuration not stated) | -2 | i | -10* | i | i | i | 74* | 43*
COC(=O)C1=C(C)N(c2ccc(OC)cc2)C(C)=C(C(=O)OC)C1c1ccc(OC)cc1 | -2 | i | -9* | i | i | i | 0 | 0
CC1(C)C(C(=O)OCC(Cl)(Cl)Cl)N2C(=O)C(NC(=O)Cc3ccccc3)C2S1=O (configuration not stated) | · | i | i | i | i | i | · | ·
C=CCN(c1ccccc1)S(=O)(=O)c1cccc(C(=O)OCC(=O)NCCOC)c1 | 0.9 | i | i | i | i | i | · | ·
COc1cc2c(cc1Cl)/C(=C\CCN(C)C)c1ccccc1S2 | 2 | i | -9.7* | i | i | i | 92* | 67*
CC(C)CN(C(=O)c1ccc(F)cc1F)c1c(N)n(CC(C)C)c(=O)[nH]c1=O | · | i | i | i | i | i | · | ·
O=C(Nc1ccccc1Oc1ccccc1)c1cccs1 | · | i | i | i | i | i | · | ·
O=C(NCc1n[nH]c(=O)c2ccccc12)C1CC(=O)N(c2ccc(Cl)cc2)C1 (configuration not stated) | · | i | i | i | i | i | · | ·
FC(F)(F)c1nc(-c2cccs2)ncc1-c1nnnn1-c1ccc(Cl)cc1 | 0.36 | i | -8.9* | i | i | i | 92* | 58*

Screening results deposited in PubChem by several laboratories.
